One may read the IC50 as the concentration that inhibits the measured activity by half.

A value given as a limit tells only on which side of the number the result lay.

Among the data in ChEMBL document CHEMBL4706541, “Design and synthesis of 1H-indazole-3-carboxamide derivatives as potent and selective PAK1 inhibitors with anti-tumour migration and invasion activities” (Eur J Med Chem, 2020) are Activity, IC50 and inhibition of growth values, retold here.

The target of assay [1] is Serine/threonine-protein kinase PAK 1 (Homo sapiens, UniProt Q13153). The experiment in a line: Inhibition of full length recombinant human N-terminal GST/His6-tagged PAK1 expressed in sf9 insect cells assessed as residual activity at 0.1 uM using tetra LRRWSLG as substrate preincubated for 20 min followed by [gamma33P]ATP addition and measured after 120 mins by Hotspot assay relative to control. To be noted: time 140.0 min. In a few lines: (§1)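 Radiometric HotSpot kinase assay. Kinase and substrate are combined in 20 mM Hepes pH 7.5, 10 mM MgCl2, 1 mM EGTA, 0.02% Brij35, 0.02 mg/mL BSA, 0.1 mM Na3VO4, 2 mM DTT and 1% DMSO. Compound is added and preincubated 20 min at room temperature. The reaction starts with ATP plus 33P-ATP at 10 µM final and runs 120 min at 25 °C. Filter-binding read-out, given as % activity remaining versus DMSO.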

Assay [2] has as its target Serine/threonine-protein kinase PAK 5 (Homo sapiens) (UniProt Q9P286). Description: Inhibtion of recombinant human PAK5 expressed in baculovirus infected sf9 insect cells assessed as residual activity at 0.1 uM using RRRLSFAEPG as substrate preincubated for 20 min followed by [gamma33P]ATP addition and measured after 120 mins by Hotspot assay relative to control. To be noted: time 140.0 min. An outline of the steps: as §1

The target in assay [3] is LIM domain kinase 1 (Homo sapiens) (UniProt P53667). Description: Inhibition of LIMK1 (unknown origin) assessed as residual activity at 0.1 uM preincubated for 20 min followed by [gamma33P]ATP addition and measured after 120 mins by Hotspot assay relative to control. As to conditions: time 140.0 min. An outline of the steps:
as §1

Assay [4] addresses T1, Serine/threonine-protein kinase PAK 4 (Homo sapiens, UniProt O96013). Description: Inhibition of full length recombinant human N-terminal GST/His6-tagged PAK4 expressed in baculovirus infected sf9 insect cells using tetra LRRWSLG as substrate preincubated for 20 min followed by [gamma33P]ATP addition and measured after 120 mins by Hotspot assay.
Assay [5] deals with Epidermal growth factor receptor (Homo sapiens) (UniProt P00533). Description: Inhibition of EGFR (unknown origin) assessed as residual activity at 0.1 uM preincubated for 20 min followed by [gamma33P]ATP addition and measured after 120 mins by Hotspot assay relative to control. As to conditions: time 140.0 min. In a few lines: as §1
In assay [6] the target is Aurora kinase A (Homo sapiens) (UniProt O14965). Description: Inhibition of AuroraA (unknown origin) assessed as residual activity at 0.1 uM preincubated for 20 min followed by [gamma33P]ATP addition and measured after 120 mins by Hotspot assay relative to control. As to conditions: time 140.0 min. In a few lines:
as §1

The next assay deals with HCT-116. Description: Antiproliferative activity against human HCT-116 cells assessed as growth inhibition at 1 uM after 72 hrs by Cell Titer-Glo assay relative to control. As to conditions: read-out: GI. Type of assay: functional. In a few lines:
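Cells kept at 37 °C in 5% CO2 and plated at 4000 per well. Treated with compound for 72 h. Viability read by CellTiter-Glo luminescence. Each compound run in duplicate, data as means ± SD.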
(Cellular ATP, detected with luciferase, serves as a proxy for viable cell number.)

The target in assay [7] is Tyrosine-protein kinase BTK (Homo sapiens) (UniProt Q06187). Description: Inhibition of BTK (unknown origin) assessed as residual activity at 0.1 uM preincubated for 20 min followed by [gamma33P]ATP addition and measured after 120 mins by Hotspot assay relative to control. To be noted: time 140.0 min. In a few lines: as §1
Chain of Tyrosine-protein kinase BTK (Homo sapiens) (Q06187 whole entry): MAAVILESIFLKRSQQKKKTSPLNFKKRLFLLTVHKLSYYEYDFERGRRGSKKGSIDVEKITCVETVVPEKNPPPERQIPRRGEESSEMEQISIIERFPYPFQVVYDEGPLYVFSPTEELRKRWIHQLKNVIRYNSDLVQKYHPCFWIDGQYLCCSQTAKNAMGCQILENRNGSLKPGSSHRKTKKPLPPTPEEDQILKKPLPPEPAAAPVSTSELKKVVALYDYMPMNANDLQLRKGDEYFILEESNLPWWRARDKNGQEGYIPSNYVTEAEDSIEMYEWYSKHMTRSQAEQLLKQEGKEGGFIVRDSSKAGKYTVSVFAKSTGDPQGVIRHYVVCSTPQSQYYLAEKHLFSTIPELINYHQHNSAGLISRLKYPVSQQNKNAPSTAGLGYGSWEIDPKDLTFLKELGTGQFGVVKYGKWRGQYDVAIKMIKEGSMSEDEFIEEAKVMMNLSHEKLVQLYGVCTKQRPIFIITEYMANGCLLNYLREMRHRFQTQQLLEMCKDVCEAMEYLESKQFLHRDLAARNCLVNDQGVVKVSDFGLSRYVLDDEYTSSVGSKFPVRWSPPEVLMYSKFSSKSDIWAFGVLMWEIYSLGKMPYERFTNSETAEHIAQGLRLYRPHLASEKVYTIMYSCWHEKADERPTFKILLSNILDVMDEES
Assay [8] concerns the target Serine/threonine-protein kinase B-raf (Homo sapiens) (UniProt P15056). Description: Inhibition of BRAF (unknown origin) assessed as residual activity at 0.1 uM preincubated for 20 min followed by [gamma33P]ATP addition and measured after 120 mins by Hotspot assay relative to control. As to conditions: time 140.0 min. In a few lines: as §1
For assay [9], the target named is Serine/threonine-protein kinase PAK 6 (Homo sapiens) (UniProt Q9NQU5). The experiment in a line: Inhibtion of full length recombinant human N-terminal GST/His6-tagged PAK6 expressed in sf9 insect cells assessed as residual activity at 0.1 uM using tetra LRRWSLG as substrate preincubated for 20 min followed by [gamma33P]ATP addition and measured after 120 mins by Hotspot assay relative to control. As to conditions: time 140.0 min. In a few lines:
as §1

The target in assay [10] is Serine/threonine-protein kinase 24 (Homo sapiens) (UniProt Q9Y6E0). Description: Inhibition of STK24 (unknown origin) assessed as residual activity at 0.1 uM preincubated for 20 min followed by [gamma33P]ATP addition and measured after 120 mins by Hotspot assay relative to control. As to conditions: time 140.0 min. An outline of the steps: as §1
Chain of Serine/threonine-protein kinase 24 (Homo sapiens) (Q9Y6E0 whole entry, looked up): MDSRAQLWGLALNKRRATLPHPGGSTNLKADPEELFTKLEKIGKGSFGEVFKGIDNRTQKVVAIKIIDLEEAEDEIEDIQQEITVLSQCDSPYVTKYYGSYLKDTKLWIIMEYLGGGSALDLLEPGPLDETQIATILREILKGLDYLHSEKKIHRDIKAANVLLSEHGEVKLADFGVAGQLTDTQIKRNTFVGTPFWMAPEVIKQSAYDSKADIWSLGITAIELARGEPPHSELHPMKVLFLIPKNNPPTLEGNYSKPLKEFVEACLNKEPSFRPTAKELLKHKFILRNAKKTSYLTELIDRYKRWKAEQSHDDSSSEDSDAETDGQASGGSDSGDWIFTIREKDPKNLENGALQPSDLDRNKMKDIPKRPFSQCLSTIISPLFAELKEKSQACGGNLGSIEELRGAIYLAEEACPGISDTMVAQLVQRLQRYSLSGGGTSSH
In assay [11] the target is RAC-alpha serine/threonine-protein kinase (Homo sapiens) (UniProt P31749). The experiment in a line: Inhibition of AKT1 (unknown origin) assessed as residual activity at 0.1 uM preincubated for 20 min followed by [gamma33P]ATP addition and measured after 120 mins by Hotspot assay relative to control. To be noted: time 140.0 min. An outline of the steps: as §1
The target of assay [12] is Tyrosine-protein kinase SYK (Homo sapiens) (UniProt P43405). The experiment in a line: Inhibition of SYK (unknown origin) assessed as residual activity at 0.1 uM preincubated for 20 min followed by [gamma33P]ATP addition and measured after 120 mins by Hotspot assay relative to control. As to conditions: time 140.0 min. In a few lines:
as §1

In assay [13] the target is Mitogen-activated protein kinase 14 (Homo sapiens) (UniProt Q16539). Description: Inhibition of P38alpha (unknown origin) assessed as residual activity at 0.1 uM preincubated for 20 min followed by [gamma33P]ATP addition and measured after 120 mins by Hotspot assay relative to control. To be noted: time 140.0 min. An outline of the steps: as §1
Assay [14] concerns the target Voltage-gated inwardly rectifying potassium channel KCNH2 (Homo sapiens, UniProt Q12809). The experiment in a line: Inhibition of human ERG.
Assay [15] addresses Tyrosine-protein kinase Lck (Homo sapiens) (UniProt P06239). The experiment in a line: Inhibition of LCK (unknown origin) assessed as residual activity at 0.1 uM preincubated for 20 min followed by [gamma33P]ATP addition and measured after 120 mins by Hotspot assay relative to control. To be noted: time 140.0 min. An outline of the steps: as §1
Assay [16] concerns the target Ephrin type-A receptor 1 (Homo sapiens) (UniProt P21709). Description: Inhibition of EPHA1 (unknown origin) assessed as residual activity at 0.1 uM preincubated for 20 min followed by [gamma33P]ATP addition and measured after 120 mins by Hotspot assay relative to control. As to conditions: time 140.0 min. In a few lines: as §1
Assay [17] deals with T1, Serine/threonine-protein kinase PAK 4. Description: Inhibtion of full length recombinant human N-terminal GST/His6-tagged PAK4 expressed in baculovirus infected sf9 insect cells assessed as residual activity at 0.1 uM using tetra LRRWSLG as substrate preincubated for 20 min followed by [gamma33P]ATP addition and measured after 120 mins by Hotspot assay relative to control. As to conditions: time 140.0 min. An outline of the steps: as §1

Assay [18] concerns the target Dual specificity mitogen-activated protein kinase kinase 1 (Homo sapiens) (UniProt Q02750). The experiment in a line: Inhibition of MEK1 (unknown origin) assessed as residual activity at 0.1 uM preincubated for 20 min followed by [gamma33P]ATP addition and measured after 120 mins by Hotspot assay relative to control. To be noted: time 140.0 min. An outline of the steps:
as §1

Assay [19] concerns the target CDK6/cyclin D1 (Homo sapiens) (UniProt P24385+Q00534). The experiment in a line: Inhibition of CDK6/cyclin Dl (unknown origin) assessed as residual activity at 0.1 uM preincubated for 20 min followed by [gamma33P]ATP addition and measured after 120 mins by Hotspot assay relative to control. Type of assay: protein-complex assay. To be noted: time 140.0 min. In a few lines: as §1

For assay [20], the target named is Mitogen-activated protein kinase 8 (Homo sapiens) (UniProt P45983). Description: Inhibition of JNK1 (unknown origin) assessed as residual activity at 0.1 uM preincubated for 20 min followed by [gamma33P]ATP addition and measured after 120 mins by Hotspot assay relative to control. As to conditions: time 140.0 min. In a few lines:
as §1

The target in assay [21] is Mast/stem cell growth factor receptor Kit (Homo sapiens) (UniProt P10721). Description: Inhibition of c-Kit (unknown origin) assessed as residual activity at 0.1 uM preincubated for 20 min followed by [gamma33P]ATP addition and measured after 120 mins by Hotspot assay relative to control. As to conditions: time 140.0 min. An outline of the steps:
as §1

Chain of Voltage-gated inwardly rectifying potassium channel KCNH2 (Q12809 whole entry): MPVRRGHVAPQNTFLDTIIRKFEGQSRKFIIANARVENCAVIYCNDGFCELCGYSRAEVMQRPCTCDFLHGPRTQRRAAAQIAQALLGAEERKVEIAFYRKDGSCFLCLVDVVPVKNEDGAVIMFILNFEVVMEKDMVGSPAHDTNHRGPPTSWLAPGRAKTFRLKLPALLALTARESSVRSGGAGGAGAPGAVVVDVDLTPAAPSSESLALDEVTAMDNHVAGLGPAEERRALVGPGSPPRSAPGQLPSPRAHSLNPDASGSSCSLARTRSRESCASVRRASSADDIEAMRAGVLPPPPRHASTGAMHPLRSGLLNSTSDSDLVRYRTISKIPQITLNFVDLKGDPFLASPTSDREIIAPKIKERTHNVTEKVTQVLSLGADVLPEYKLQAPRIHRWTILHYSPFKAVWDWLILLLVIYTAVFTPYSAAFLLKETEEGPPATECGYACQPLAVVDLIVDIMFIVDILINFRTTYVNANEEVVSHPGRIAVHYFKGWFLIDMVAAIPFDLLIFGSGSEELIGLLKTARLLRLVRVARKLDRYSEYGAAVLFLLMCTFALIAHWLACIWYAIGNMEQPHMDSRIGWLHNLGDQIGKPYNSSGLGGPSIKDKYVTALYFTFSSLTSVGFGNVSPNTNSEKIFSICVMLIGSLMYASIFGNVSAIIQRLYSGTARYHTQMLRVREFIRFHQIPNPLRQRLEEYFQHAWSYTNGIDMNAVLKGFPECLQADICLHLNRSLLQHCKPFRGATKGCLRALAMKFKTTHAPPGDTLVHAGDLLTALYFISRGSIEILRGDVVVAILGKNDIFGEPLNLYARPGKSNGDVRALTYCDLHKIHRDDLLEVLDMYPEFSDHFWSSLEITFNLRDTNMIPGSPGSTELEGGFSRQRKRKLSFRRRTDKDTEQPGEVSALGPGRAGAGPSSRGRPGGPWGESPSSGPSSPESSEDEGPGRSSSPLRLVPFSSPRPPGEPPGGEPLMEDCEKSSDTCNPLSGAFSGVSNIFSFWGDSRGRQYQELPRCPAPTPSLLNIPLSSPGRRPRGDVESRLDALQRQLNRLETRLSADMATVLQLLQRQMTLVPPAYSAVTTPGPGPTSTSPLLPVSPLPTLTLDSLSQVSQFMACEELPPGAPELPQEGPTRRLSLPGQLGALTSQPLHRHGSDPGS
Chain of Mast/stem cell growth factor receptor Kit (Homo sapiens) (P10721 whole entry): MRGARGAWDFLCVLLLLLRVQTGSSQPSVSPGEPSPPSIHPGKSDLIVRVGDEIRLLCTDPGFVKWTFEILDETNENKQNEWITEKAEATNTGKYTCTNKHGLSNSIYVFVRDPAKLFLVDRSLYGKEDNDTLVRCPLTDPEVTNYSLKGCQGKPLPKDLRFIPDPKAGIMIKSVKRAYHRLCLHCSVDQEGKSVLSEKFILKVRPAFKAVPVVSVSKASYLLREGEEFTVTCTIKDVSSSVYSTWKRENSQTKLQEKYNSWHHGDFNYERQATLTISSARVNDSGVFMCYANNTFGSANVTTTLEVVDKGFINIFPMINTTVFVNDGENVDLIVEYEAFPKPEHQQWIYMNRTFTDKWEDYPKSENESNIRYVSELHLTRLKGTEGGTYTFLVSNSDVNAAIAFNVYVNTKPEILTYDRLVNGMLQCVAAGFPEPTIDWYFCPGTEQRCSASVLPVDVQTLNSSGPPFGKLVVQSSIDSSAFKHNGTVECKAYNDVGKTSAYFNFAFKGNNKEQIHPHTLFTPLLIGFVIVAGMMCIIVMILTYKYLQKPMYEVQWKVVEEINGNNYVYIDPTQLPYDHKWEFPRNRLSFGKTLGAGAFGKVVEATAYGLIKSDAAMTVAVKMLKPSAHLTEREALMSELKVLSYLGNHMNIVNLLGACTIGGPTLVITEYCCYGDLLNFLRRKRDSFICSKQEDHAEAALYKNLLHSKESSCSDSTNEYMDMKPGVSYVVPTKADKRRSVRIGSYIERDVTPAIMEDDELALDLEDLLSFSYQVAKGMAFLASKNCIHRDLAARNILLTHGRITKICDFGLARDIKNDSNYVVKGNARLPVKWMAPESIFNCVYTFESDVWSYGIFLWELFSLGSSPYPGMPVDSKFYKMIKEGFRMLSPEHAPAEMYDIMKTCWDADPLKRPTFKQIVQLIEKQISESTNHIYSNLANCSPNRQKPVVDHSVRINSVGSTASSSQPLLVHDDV
Chain of Mitogen-activated protein kinase 8 (Homo sapiens) (P45983 whole entry): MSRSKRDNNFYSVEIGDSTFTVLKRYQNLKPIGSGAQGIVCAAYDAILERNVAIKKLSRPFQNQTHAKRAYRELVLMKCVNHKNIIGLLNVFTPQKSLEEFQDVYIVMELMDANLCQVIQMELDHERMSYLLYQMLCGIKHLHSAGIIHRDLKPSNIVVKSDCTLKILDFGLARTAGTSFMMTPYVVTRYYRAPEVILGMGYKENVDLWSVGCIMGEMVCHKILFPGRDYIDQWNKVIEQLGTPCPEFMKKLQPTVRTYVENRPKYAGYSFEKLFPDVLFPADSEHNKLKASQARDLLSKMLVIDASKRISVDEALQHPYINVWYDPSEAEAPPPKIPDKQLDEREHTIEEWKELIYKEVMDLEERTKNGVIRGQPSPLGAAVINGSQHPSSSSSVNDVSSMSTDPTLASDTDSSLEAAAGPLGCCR
Chain of Serine/threonine-protein kinase PAK 6 (Homo sapiens) (Q9NQU5 whole entry, looked up): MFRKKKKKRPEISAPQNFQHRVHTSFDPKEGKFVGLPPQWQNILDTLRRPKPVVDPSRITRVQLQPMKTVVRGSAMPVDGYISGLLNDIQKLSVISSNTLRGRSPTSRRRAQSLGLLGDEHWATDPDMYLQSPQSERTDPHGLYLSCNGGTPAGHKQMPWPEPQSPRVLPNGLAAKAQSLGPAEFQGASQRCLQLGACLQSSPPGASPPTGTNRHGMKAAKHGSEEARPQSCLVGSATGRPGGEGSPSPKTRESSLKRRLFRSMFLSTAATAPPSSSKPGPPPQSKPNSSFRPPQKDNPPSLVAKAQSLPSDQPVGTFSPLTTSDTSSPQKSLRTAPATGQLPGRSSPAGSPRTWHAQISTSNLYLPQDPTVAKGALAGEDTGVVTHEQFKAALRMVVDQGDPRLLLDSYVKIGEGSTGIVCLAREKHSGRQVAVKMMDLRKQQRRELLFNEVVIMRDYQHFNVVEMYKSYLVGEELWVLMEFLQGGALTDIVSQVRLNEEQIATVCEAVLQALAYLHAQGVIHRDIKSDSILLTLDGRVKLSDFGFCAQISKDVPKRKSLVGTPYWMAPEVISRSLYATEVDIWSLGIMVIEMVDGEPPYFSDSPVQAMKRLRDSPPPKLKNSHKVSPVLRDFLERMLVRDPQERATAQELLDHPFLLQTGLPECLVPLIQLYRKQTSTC
Chain of Tyrosine-protein kinase Lck (Homo sapiens) (P06239 2-509 limits assumed): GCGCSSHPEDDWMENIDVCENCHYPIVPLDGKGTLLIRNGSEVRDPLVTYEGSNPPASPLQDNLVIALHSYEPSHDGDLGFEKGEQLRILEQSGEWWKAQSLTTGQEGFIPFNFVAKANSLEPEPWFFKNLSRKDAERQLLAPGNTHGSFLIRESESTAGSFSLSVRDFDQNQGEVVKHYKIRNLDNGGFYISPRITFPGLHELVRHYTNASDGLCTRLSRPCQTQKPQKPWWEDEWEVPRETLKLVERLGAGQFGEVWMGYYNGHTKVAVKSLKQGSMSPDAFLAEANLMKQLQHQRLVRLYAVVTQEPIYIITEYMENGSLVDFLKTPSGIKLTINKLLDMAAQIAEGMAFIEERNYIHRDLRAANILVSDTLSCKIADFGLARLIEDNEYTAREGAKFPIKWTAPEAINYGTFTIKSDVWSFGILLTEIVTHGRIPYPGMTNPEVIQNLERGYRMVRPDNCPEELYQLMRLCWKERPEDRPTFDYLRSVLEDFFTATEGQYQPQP

For `Cc1cccn(-c2ccc(-c3ccc4c(C(=O)NCc5ccncc5)n[nH]c4c3)c(Cl)c2)c1=O`, the Activity was 27.6% in assay [1]; 116% in assay [2]; 115% in assay [3]; 89.3% in [5]; 87.8% in assay [6]; 99.1% in [7]. Also, the Activity in assay [8] was found to be 84.4%; in assay [9], 80%; in assay [10], 64%; in assay [11], 98.8%; in [12], 94.2%; in assay [13], 78%. The Activity in assay [15] turned out to be 88.6%; in assay [16], 91.9%; in [17], 104%; in [18] it was 84.4%; in assay [19], 112%; in [20], 72.8%. For the same compound, the Activity in [21] was 99.2%. The IC50 in [4] is more than 10 µM; in [14] it was 16 µM. For the same compound, the inhibition of growth at 1 µM in the assay on HCT-116 is 8.73%.
